Assay results as given in ChEMBL document CHEMBL5046317, “Diminishing GSH-Adduct Formation of Tricyclic Diazepine-based Mutant IDH1 Inhibitors” (ACS Med Chem Lett, 2022).
Values after ≈ are worked out from the molar mass of the structure shown.

Assays:
MOG-G-UVW = test: Antiproliferative activity against human MOG-G-UVW cells assessed as inhibition of cell proliferation incubated for 72 hrs by cell titer-Glo assay; format: functional, cell-based
P-gp (ABCB1) = P-gp (ABCB1) (Homo sapiens, UniProt P08183); test: Substrate activity at P-gp (unknown origin) transfected in LLC-PK1 cells expressing human MDR1 gene assessed as efflux ratio of permeability across basolateral to apical membrane at 0.1 uM; format: ADME, cell-based
Chain of P-gp (ABCB1) (P08183 whole entry): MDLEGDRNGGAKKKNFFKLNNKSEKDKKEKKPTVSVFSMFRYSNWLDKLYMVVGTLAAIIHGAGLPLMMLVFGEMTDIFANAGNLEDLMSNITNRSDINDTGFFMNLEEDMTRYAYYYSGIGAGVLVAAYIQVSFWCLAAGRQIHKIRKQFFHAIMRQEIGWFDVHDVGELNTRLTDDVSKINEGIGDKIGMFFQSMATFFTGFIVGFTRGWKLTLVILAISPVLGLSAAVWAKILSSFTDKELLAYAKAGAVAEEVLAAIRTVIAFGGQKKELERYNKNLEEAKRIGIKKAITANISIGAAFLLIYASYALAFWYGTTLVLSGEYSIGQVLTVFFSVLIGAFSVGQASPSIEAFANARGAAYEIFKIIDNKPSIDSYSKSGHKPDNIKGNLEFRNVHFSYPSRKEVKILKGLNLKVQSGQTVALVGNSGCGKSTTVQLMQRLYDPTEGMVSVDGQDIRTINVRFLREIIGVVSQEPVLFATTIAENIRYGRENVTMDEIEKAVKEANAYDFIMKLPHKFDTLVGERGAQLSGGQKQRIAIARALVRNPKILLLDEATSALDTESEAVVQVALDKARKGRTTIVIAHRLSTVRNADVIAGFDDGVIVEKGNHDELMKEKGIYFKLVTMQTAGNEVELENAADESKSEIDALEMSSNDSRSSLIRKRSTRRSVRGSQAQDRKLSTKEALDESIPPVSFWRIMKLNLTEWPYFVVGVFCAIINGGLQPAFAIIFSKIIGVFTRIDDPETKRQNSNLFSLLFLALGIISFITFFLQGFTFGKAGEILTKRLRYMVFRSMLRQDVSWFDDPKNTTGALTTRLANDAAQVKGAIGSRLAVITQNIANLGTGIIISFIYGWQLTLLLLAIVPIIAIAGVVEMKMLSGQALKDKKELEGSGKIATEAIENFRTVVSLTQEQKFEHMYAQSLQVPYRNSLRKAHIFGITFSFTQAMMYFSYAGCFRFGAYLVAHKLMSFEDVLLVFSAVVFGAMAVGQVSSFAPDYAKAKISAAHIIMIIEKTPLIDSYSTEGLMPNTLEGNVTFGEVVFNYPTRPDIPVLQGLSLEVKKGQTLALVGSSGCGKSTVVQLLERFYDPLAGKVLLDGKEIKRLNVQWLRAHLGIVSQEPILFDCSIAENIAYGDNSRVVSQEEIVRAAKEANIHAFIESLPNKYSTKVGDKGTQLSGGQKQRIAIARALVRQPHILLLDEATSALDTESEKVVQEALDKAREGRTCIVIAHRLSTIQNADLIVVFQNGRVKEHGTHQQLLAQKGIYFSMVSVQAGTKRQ

[1] = target: Isocitrate dehydrogenase [NADP] cytoplasmic (Homo sapiens, UniProt O75874, R132H); test: Inhibition of IDH1 R132H mutant (unknown origin) assessed as reduction in NADPH consumption using alpha-KG as substrate incubated for 60 mins by Kinase-GLO reagent based assay
Chain of Isocitrate dehydrogenase [NADP] cytoplasmic (Homo sapiens, UniProt O75874, R132H) (O75874 2-414 R132H limits assumed): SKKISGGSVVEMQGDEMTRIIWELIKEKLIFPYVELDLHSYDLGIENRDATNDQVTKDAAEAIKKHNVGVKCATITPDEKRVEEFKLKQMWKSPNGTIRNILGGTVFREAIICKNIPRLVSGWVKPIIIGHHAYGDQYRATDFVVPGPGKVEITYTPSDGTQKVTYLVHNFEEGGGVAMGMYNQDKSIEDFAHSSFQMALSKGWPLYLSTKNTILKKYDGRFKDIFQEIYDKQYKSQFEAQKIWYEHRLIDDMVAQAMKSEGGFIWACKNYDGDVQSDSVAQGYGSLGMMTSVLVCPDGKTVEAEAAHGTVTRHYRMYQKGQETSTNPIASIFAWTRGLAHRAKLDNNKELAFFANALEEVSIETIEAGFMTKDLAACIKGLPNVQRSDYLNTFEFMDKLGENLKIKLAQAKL

[2] = Metabolic stability in human liver microsomes assessed as intrinsic clearance; format: ADME, Microsome; conditions: read-out: CLH
[3] = test system: P-gp (Mdr1) (Rattus norvegicus); test: Substrate activity at rat P-gp transfected in […]-MDR1 expressing Mdr1 gene assessed as efflux ratio of permeability across basolateral to apical membrane at 0.1 uM
[4] = target: T1, Nuclear receptor subfamily 1 group I member 2 (Homo sapiens, UniProt O75469); test: Inhibition of PXR (unknown origin)
T1 sequence (O75469 whole entry): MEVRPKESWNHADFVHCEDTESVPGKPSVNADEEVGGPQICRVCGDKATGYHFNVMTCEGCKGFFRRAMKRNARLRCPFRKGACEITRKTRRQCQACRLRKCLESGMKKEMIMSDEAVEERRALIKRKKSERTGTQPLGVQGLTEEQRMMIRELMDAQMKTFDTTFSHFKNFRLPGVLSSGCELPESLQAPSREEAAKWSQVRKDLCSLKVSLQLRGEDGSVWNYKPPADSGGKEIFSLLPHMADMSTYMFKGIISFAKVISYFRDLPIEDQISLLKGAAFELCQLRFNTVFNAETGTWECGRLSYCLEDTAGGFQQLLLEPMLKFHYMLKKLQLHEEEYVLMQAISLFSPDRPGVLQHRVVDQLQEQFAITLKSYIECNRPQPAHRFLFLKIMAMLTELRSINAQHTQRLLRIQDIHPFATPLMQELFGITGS

[5] = target: Isocitrate dehydrogenase [NADP] cytoplasmic (Homo sapiens, UniProt O75874); test: Inhibition of IDH1 (unknown origin)
Chain of Isocitrate dehydrogenase [NADP] cytoplasmic (Homo sapiens, UniProt O75874) (O75874 whole entry): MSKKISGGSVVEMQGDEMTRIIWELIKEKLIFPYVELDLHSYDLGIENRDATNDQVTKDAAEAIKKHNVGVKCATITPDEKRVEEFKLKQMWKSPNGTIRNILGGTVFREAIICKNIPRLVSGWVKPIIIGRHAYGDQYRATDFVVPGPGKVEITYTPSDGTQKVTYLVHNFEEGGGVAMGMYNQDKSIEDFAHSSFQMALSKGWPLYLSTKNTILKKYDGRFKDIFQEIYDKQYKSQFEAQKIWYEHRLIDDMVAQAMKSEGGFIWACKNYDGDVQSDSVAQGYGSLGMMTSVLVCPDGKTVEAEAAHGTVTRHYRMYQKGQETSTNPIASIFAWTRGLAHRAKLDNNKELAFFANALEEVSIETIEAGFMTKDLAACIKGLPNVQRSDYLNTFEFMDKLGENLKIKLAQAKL

[6] = target: T2, Isocitrate dehydrogenase [NADP], mitochondrial (Homo sapiens, UniProt P48735); test: Inhibition of IDH2 (unknown origin)
T2 sequence (P48735 whole entry): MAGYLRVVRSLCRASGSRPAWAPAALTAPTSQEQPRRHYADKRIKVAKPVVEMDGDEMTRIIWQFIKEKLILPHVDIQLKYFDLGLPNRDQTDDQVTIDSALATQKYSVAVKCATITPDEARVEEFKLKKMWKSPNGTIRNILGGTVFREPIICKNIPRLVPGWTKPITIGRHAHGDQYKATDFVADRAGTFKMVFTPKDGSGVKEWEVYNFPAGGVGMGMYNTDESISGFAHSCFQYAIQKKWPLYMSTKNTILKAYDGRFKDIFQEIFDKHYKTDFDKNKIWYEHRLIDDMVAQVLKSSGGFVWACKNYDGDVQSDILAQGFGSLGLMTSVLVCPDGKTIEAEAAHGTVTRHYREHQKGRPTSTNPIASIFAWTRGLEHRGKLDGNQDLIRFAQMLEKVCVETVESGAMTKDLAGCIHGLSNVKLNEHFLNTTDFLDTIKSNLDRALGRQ

Cytochrome P450 3A4 = Cytochrome P450 3A4 (Homo sapiens, UniProt P08684); test: Inhibition of CYP3A4 (unknown origin); format: ADME
Chain of Cytochrome P450 3A4 (P08684 whole entry): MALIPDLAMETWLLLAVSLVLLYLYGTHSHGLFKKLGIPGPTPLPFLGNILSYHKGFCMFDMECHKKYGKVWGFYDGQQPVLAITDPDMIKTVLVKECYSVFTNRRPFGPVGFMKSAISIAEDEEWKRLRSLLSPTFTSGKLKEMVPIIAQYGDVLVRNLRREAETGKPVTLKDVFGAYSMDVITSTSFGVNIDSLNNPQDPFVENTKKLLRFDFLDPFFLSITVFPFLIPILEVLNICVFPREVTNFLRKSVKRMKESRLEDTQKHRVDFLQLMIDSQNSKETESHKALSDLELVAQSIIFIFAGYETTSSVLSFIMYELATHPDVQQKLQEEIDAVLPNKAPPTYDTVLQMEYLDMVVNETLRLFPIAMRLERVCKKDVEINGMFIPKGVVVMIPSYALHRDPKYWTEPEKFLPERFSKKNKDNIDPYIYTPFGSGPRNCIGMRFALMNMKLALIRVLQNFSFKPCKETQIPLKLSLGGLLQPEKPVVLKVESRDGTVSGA

[7] = Drug metabolism in dog liver microsomes assessed as glutathione-adduct formation measured after 60 mins in presence of NADPH; format: ADME, Canis lupus familiaris, Microsome; conditions: 1 h
[8] = Solubility of the compound at pH 2; format: physicochemical; conditions: buffer
[9] = Volume of distribution in dog at 2 mg/kg, iv measured up to 24 hrs by LC-MS/MS analysis; format: ADME, organism-based, Canis lupus familiaris; conditions: in vivo
Method in brief: (§1)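 Single-dose PK in rat and dog. Rat received 0.5 mg/kg IV and 1 mg/kg PO; dog received 2 mg/kg IV and 10 mg/kg PO. Parameters derived: terminal t1/2, Vd, clearance and oral bioavailability F.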

[10] = Clearance in dog at 2 mg/kg, iv measured up to 24 hrs by LC-MS/MS analysis; format: ADME, organism-based, Canis lupus familiaris; conditions: in vivo; method in brief: as §1
[11] = Solubility of the compound at pH 6.5; format: physicochemical; conditions: buffer
[12] = Half life in rat at 0.5 mg/kg, iv measured up to 24 hrs by LC-MS/MS analysis; format: ADME, organism-based; conditions: in vivo; method in brief: as §1
[13] = Clearance in rat at 0.5 mg/kg, iv measured up to 24 hrs by LC-MS/MS analysis; format: ADME, organism-based; conditions: in vivo; method in brief: as §1
[14] = Distribution coefficient, logD of compound at pH 7.4 by HPLC analysis; format: physicochemical; conditions: octanol/water
[15] = Permeability of the compound in pig LLC-PK1 cells expressing MDR1; format: ADME, cell-based, Sus scrofa; conditions: read-out: permeability
[16] = Oral bioavailability in rat 1 mg/kg measured up to 24 hrs by LC-MS/MS analysis; format: ADME, organism-based; conditions: in vivo; method in brief: as §1
[17] = Solubility of the compound at pH 7; format: physicochemical; conditions: buffer
[18] = Volume of distribution in rat at 0.5 mg/kg, iv measured up to 24 hrs by LC-MS/MS analysis; format: ADME, organism-based; conditions: in vivo; method in brief: as §1
[19] = Oral bioavailability in dog 10 mg/kg measured up to 24 hrs by LC-MS/MS analysis; format: ADME, organism-based, Canis lupus familiaris; conditions: in vivo; method in brief: as §1
[20] = Half life in dog at 2 mg/kg, iv measured up to 24 hrs by LC-MS/MS analysis; format: ADME, organism-based, Canis lupus familiaris; conditions: in vivo; method in brief: as §1

| SMILES | efflux ratio at 0.1 µM (P-gp (ABCB1)) | IC50 [1] [nM] | CLint scaled [2] [mL/min/kg] | IC50 (MOG-G-UVW) [nM] | further results |
| --- | --- | --- | --- | --- | --- |
| CC(C)O[C@H]1CC[C@H](C(=O)N2Cc3nccnc3Nc3ccc(C4CCOCC4)cc32)CC1 | 1.4 | 22.4 | 92 | 146 |  |
| CC(C)O[C@H]1CC[C@H](C(=O)N2Cc3cccnc3Nc3cnc(C4COCCO4)cc32)CC1 (some centres not stated) | 3.7 | 181 | 20 | 581 |  |
| COC1C[C@H]2CC[C@@H](C1)N2c1ccc2c(c1)N(C(=O)C1CCN(CC(F)(F)F)CC1)Cc1cccnc1N2 (some centres not stated) |  | 15.6 |  | 61 |  |
| CC(C)O[C@H]1CC[C@H](C(=O)N2Cc3cccnc3Nc3ccc(N4CC5(CCCOC5)C4)cc32)CC1 |  |  |  | 119 |  |
| O=C(C1CCc2ccccc2CC1)N1Cc2cccnc2Nc2ccc(N3CCOCC3)cc21 | 1.7 | > 50000 | 1500 | 43 | IC50 [4]: 3200 nM; IC50 [5]: > 5000 nM; IC50 (Cytochrome P450 3A4): > 5000 nM |
| CC(C)O[C@H]1CC[C@H](C(=O)N2Cc3cccnc3Nc3cnn(CC4CCOCC4)c32)CC1 |  | 1390 |  | 5020 |  |
| O=C(C1CCN(CC(F)(F)F)CC1)N1Cc2cc(F)cnc2Nc2ccc(N3C[C@@H]4C[C@H]3CO4)cc21 | 2.2 | 8.7 | 33 | 42.4 |  |
| CC(C)O[C@H]1CC[C@H](C(=O)N2Cc3cccnc3Nc3ccc(C4COCCO4)cc32)OC1 (some centres not stated) | 1.1 |  | 34 | 88.5 | Activity [7]: 7% |
| CC(C)O[C@H]1CC[C@H](C(=O)N2Cc3cccnc3Nc3cc(F)c(C4COCCO4)cc32)OC1 (some centres not stated) | 1.2 | 32.5 | 58 | 53.6 | solubility [8]: 143 µM (≈ 67.4 µg/mL); Vd [9]: 5.1 L/kg; clearance [10]: 26 mL/min/kg; solubility [11]: 154 µM (≈ 72.6 µg/mL); half-life [12]: 1.1 h; clearance [13]: 69 mL/min/kg; Activity [7]: 1%; logD [14]: 2.67; Papp [15]: 38.7 ×10⁻⁶ cm/s; bioavailability [16]: 100%; solubility [17]: 123 µM (≈ 58 µg/mL); Vd [18]: 3.7 L/kg; bioavailability [19]: 77%; half-life [20]: 6 h |
| CC(C)O[C@H]1CC[C@H](C(=O)N2Cc3cc(F)cnc3Nc3ccc(C4COCCO4)cc32)OC1 (some centres not stated) | 0.9 | 24.4 | 50 | 56.9 | Activity [7]: 12% |
| CC(C)O[C@H]1CC[C@H](C(=O)N2Cc3cc(F)cnc3Nc3ccc(-c4cnn(C)c4)cc32)OC1 | 1.2 | 4.9 | 51 | 18.3 |  |

Continued, in another order:

| efflux ratio at 0.1 µM (P-gp (ABCB1)) | IC50 [1] [nM] | CLint scaled [2] [mL/min/kg] | SMILES | IC50 (MOG-G-UVW) [nM] | further results |
| --- | --- | --- | --- | --- | --- |
| 2.2 | 113 |  | Cc1cnc2c(c1)CN(C(=O)[C@H]1CC[C@H](OC(C)C)CC1)c1cc(N3CC4CCC3CO4)ccc1N2 (some centres not stated) | 456 |  |
|  |  | 34 | CC(C)O[C@H]1CC[C@H](C(=O)N2Cc3cccnc3Nc3ccc(N4C[C@@H]5C[C@H]4CO5)cc32)CC1 | 60.6 |  |
|  | 11200 |  | CC(C)O[C@H]1CC[C@H](C(=O)N2Cc3cc(S(C)(=O)=O)cnc3Nc3ccc(N4CC5CCC4CO5)cc32)CC1 (some centres not stated) | > 10000 |  |
| 3.1 |  | 210 | CC(C)O[C@H]1CC[C@H](C(=O)N2Cc3cccnc3Nc3ccc(N4CC5CCC4CO5)c(F)c32)CC1 (some centres not stated) | 205 |  |
|  | 28.7 |  | CC(C)O[C@H]1CC[C@H](C(=O)N2Cc3cc(Cl)cnc3Nc3ccc(N4CC5CCC4CO5)cc32)CC1 (some centres not stated) | 95.9 | efflux ratio at 0.1 µM [3]: 4.6 |
|  | 21.6 | 21 | CC(C)O[C@H]1CC[C@H](C(=O)N2Cc3cccnc3Nc3ccc(N4C[C@H]5CC[C@@H]4CO5)cc32)OC1 | 17.8 | IC50 [4]: 18000 nM; IC50 [5]: > 50000 nM; IC50 [6]: > 50000 nM; IC50 (Cytochrome P450 3A4): 1000 nM |
| 3.4 | 25.3 | 143 | CC(C)O[C@H]1CC[C@H](C(=O)N2c3cc(N4C[C@@H]5C[C@H]4CO5)ccc3Nc3ncccc3C2C)CC1 (some centres not stated) | 88.6 |  |
| 8.1 | 197 | 177 | CC(C)O[C@H]1CC[C@H](C(=O)N2Cc3cncnc3Nc3ccc(N4C[C@@H]5C[C@H]4CO5)cc32)CC1 | 810 |  |
| 3.6 | 11 |  | CC(C)O[C@H]1CC[C@H](C(=O)N2Cc3cccnc3Nc3ccc(N4CC5CCC4CO5)cc32)CC1 (some centres not stated) | 17.2 |  |
| 2.9 | 21.2 |  | CC(C)O[C@H]1CC[C@H](C(=O)N2Cc3cc(F)cnc3Nc3ccc(N4CC5CCC4CO5)cc32)CC1 (some centres not stated) | 18.2 |  |
|  | 34.9 |  | CC(C)O[C@H]1CC[C@H](C(=O)N2Cc3cccnc3Nc3ccc(N4CCOCC4)cc32)CC1 | 64.4 |  |
| 1.4 | 11 | 22 | CC(C)O[C@H]1CC[C@H](C(=O)N2Cc3cc(F)cnc3Nc3ccc(N4C[C@H]5CC[C@@H]4CO5)cc32)OC1 | 8.1 |  |
| 2.5 |  | 124 | CC(C)O[C@H]1CC[C@H](C(=O)N2Cc3cccnc3Nc3cc(F)c(N4CC5CCC4CO5)cc32)CC1 (some centres not stated) | 36.2 |  |
| 6.6 | 116 | 64 | CC(C)O[C@H]1CC[C@H](C(=O)N2Cc3cccnc3Nc3cnc(N4C[C@@H]5C[C@H]4CO5)cc32)CC1 | 261 |  |
